The values that follow come from PubChem BioAssay.

The nature of experiment [1]: reduced viability of SK-BR-3 breast cancer cells – cell-based, 24 h, human, pilot screen (AID 572;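 active = viability at or below 10% of carrier control in both of two separate runs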;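 note: compound exposure lasted between 18 and 24 h rather than exactly 24 h; 100% = carrier-treated control wells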). To be noted: SK-BR-3 viability, CellTiter-Glo luminescence, at 10 µM, stronger effect = lower value.
A short description of experiment [2]: HUVEC growth inhibition – cell-based, human, primary screen (AID 575).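 Note: 100% = median of untreated cell wells with 0.1% DMSO on each plate.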 To be noted: HUVEC proliferation, CellTiter-Glo luminescence, 72 h; at 10 µM; stronger effect = lower value. In a few lines:
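Test system: primary human umbilical vein endothelial cells; medium: endothelial basal medium with 2% FBS plus growth supplements; dosing: 10 µM compound only; times: 72 h treatment at 37 °C; signal: CTG luminescence; read-out: % viability relative to median vehicle-well signal on each plate; control set: vehicle and MePR control wells; plate: 384-well, collagen-coated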

Experiment [3] in a line: H69AR cell proliferation blockers – human, duplicate replicates, primary screen (AID 580;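 active = viability at or under a set limit in both replicates, limit being median viability minus 3 SD, cut at about 48% in these data, passing the limit was not always enough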;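 note: 100% = mean luminescence of untreated wells and 0% = no signal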). Particulars: H69AR lung tumor cells viability, ATP luminescence, 72 h; at 10 µM; stronger effect = lower value.
Experiment [4] in a line: MRP1 drug-resistance reversers in H69AR cells – cell-based, doxorubicin co-treatment, pilot screen (AID 601;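 active = viability loss from added drug above about 55%, and viability with drug at most 40%, in both replicates, limit read from the data, passing the limit was not always enough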). Particulars: CellTiter-Glo, 72 h, at 10 µM; for differential viability (reversal): stronger effect = higher value. In general terms: Cellular ATP, detected with luciferase, serves as a proxy for viable cell number.
Experiment [5] can be described thus: yeast transport mutant growth inhibition pilot in 384-well plates, post-Golgi transport modulator project (AID 636; in the data active = inhibition above about 31%). Particulars: absorbance 615 nm, about 18 h, stronger effect = higher value.
Experiment [6] in a line: growth suppression of yeast trafficking mutant, preliminary HTS, modulators of trafficking downstream of Golgi apparatus project, 1536-format plate, OD 615 nm (AID 637; in the data active = inhibition above about 30%). To be noted: yeast transport mutant growth, absorbance 615 nm, 18 h; stronger effect = higher value.
[7] abbreviates: H69AR cells + 2 uM doxorubicin, measured here: viability with 2 uM doxorubicin, stronger effect = lower value.
Where [8] appears, read: H69AR cells, compound alone cytotoxicity.

The source made the active and inactive calls.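 Rule for the calls, unless noted: active = viability at or below 30% in both replicate assays; inconclusive = viability at or below 30% in just one of the two assays; inactive = the rest.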

By viability is commonly meant a read-out of living cells in per cent, often relative to untreated cells. What is called inhibition is the drop in the measured response relative to a control, in per cent.

As to `COc1cccc(NC(=O)C2C3C=CC4(O3)C2C(=O)N(C(C)C)C4C(=O)NC2CCCCC2C)c1` (stereo unspecified), the viability in experiment [1] is 111% (inactive); in experiment [2], 105% (inactive); in experiment [3] it was 96.9% (inactive); in experiment [4] (setting [7]), 88.1%; in experiment [4] (setting [8]) it was 96.9%. Further, the differential viability (reversal) in experiment [4] (H69AR cells + 2 uM doxorubicin) was 8.79% (inactive). Besides, the inhibition in experiment [5] is 0.26% (inactive); in experiment [6], -4.92% (inactive).

Regarding `Nc1ncnc2c1ncn2[C@@H]1O[C@H](CO)[C@@H](O)[C@H]1O`, the viability was 105% (inactive) in experiment [1]; 93.9% (inactive) in experiment [2]; 113% (inactive) in experiment [3]; 87% in experiment [4] (setting [7]); 113% in experiment [4] (setting [8]). Further, in experiment [4] (H69AR cells + 2 uM doxorubicin), the differential viability (reversal) was 25.9% (inactive). For the same molecule, the inhibition in experiment [5] is -2.47% (inactive); in experiment [6], 0.33% (inactive).

As to `CC1(C)CC(=O)C=C(NC2CCS(=O)(=O)C2)C1` (stereo unspecified), the viability was 97% (inactive) in experiment [1]; 107% (inactive) in experiment [2]; 91.3% (inactive) in experiment [3]; 92.2% in experiment [4] (setting [7]); 91.3% in experiment [4] (setting [8]). Moreover, the differential viability (reversal) in experiment [4] (H69AR cells + 2 uM doxorubicin) was -0.825% (inactive). Moreover, the inhibition in experiment [5] is 0% (inactive); in experiment [6], 6.89% (inactive).

For the molecule `O=C(NCN1CCCCC1)c1cccnc1`, the viability in experiment [1] is 134% (inactive); in experiment [2], 102% (inactive); in experiment [3] it was 106% (inactive); in experiment [4] (setting [7]), 107%; in experiment [4] (setting [8]), 106%. Also, the differential viability (reversal) in experiment [4] (H69AR cells + 2 uM doxorubicin) was -0.935% (inactive). In addition, the inhibition in experiment [5] is -3.9% (inactive); in experiment [6], 6.07% (inactive).

`Cc1cccc(NC(=O)CCCCCN2C(=O)c3ccccc3C2=O)n1`: the viability in experiment [1] is 92% (inactive); in experiment [2], 105% (inactive); in experiment [3] it was 105% (inactive); in experiment [4] (setting [7]) it was 102%; in experiment [4] (setting [8]), 105%. For the same molecule, in experiment [4] (H69AR cells + 2 uM doxorubicin), the differential viability (reversal) is 2.47% (inactive). Also, the inhibition in experiment [5] was -7.12% (inactive); in experiment [6], 5.45% (inactive).

As for `Cc1cccc(N(CC(=O)Nc2ccc(CC#N)cc2)S(C)(=O)=O)c1`, the viability is 108% (inactive) in experiment [1]; 105% (inactive) in experiment [2]; 97% (inactive) in experiment [3]; 86.2% in experiment [4] (setting [7]); 97% in experiment [4] (setting [8]). Further, the differential viability (reversal) in experiment [4] (H69AR cells + 2 uM doxorubicin) was 10.8% (inactive). Further, the inhibition in experiment [5] is -10.8% (inactive); in experiment [6] it was 2.74% (inactive).

Take `CCOC(=O)C1(CC)NC(c2cccc(F)c2)C2C(=O)N(CC)C(=O)C21` (stereo unspecified): the viability in experiment [1] was 104% (inactive); in experiment [2] it was 96.1% (inactive); in experiment [3], 97.6% (inactive); in experiment [4] (setting [7]), 92.6%; in experiment [4] (setting [8]), 97.6%. The differential viability (reversal) in experiment [4] (H69AR cells + 2 uM doxorubicin) is 5.01% (inactive). The figures for the inhibition in experiment [5] and in experiment [6] were -3.29% (inactive) and 3.06% (inactive), respectively.

`O=C(CSc1nnc(-c2ccco2)n1CC1CCCO1)NC1CCCC1` (stereo unspecified): the viability in experiment [1] was 116% (inactive); in experiment [2] it was 94.6% (inactive); in experiment [3], 94.3% (inactive); in experiment [4] (setting [7]), 86.8%; in experiment [4] (setting [8]) it was 94.3%. The differential viability (reversal) in experiment [4] (H69AR cells + 2 uM doxorubicin) was 7.47% (inactive). For the same molecule, the inhibition in experiment [5] is -2% (inactive); in experiment [6] it was -5.27% (inactive).

Take `Cc1ccccc1-n1c(SCc2c(C)noc2C)nnc1-c1ccncc1`: the viability in experiment [1] is 92% (inactive); in experiment [2], 87.5% (inactive); in experiment [3], 87.4% (inactive); in experiment [4] (setting [7]) it was 79.1%; in experiment [4] (setting [8]), 87.4%. Moreover, the differential viability (reversal) in experiment [4] (H69AR cells + 2 uM doxorubicin) is 8.34% (inactive). The figures for the inhibition in experiment [5] and in experiment [6] were -3.78% (inactive) and -2% (inactive), respectively.

With `CCn1c(SCC(=O)Nc2ccc3c(c2)OCO3)nnc1-c1cnccn1`, the viability was 89% (inactive) in experiment [1]; 93.1% (inactive) in experiment [2]; 95.4% (inactive) in experiment [3]; 89.7% in experiment [4] (setting [7]); 95.4% in experiment [4] (setting [8]). Besides, the differential viability (reversal) in experiment [4] (H69AR cells + 2 uM doxorubicin) was 5.74% (inactive). In addition, the inhibition in experiment [5] was -5.62% (inactive); in experiment [6], -0.73% (inactive).

On to `Cc1ccc(S(=O)(=O)C(C#N)c2nc3ccccc3nc2OC(C)C)cc1` (stereo unspecified), for which the viability in experiment [1] is 101% (inactive); in experiment [2], 91% (inactive); in experiment [3] it was 105% (inactive); in experiment [4] (setting [7]), 97.3%; in experiment [4] (setting [8]), 105%. Besides, the differential viability (reversal) in experiment [4] (H69AR cells + 2 uM doxorubicin) was 7.79% (inactive). Further, the values for the inhibition in experiment [5] and in experiment [6] were -4.13% (inactive) and 4.55% (inactive), respectively.

With `O=C(c1csc2ccccc12)n1cccn1`, the viability in experiment [1] is 117% (inactive); in experiment [2], 89.7% (inactive); in experiment [3], 93% (inactive); in experiment [4] (setting [7]), 86.3%; in experiment [4] (setting [8]), 93%. Also, in experiment [4] (H69AR cells + 2 uM doxorubicin), the differential viability (reversal) was 6.73% (inactive). In addition, the figures for the inhibition in experiment [5] and in experiment [6] were -12.3% (inactive) and -1.29% (inactive), respectively.
